Shown are actives, neighbours in structure and some others; about 1.3% of the full set was active somewhere.
Casp6 inh – human caspase-6 inhibitors, primary screen, biochemical, VEID-R110 fluorescence, single point, set 2. inhibition, % at 12.5 µM. 350,000 tested, 0.53% active. AID 686996, 2013. purified caspase-6, Z-VEID-R110 cleavage fluorescence. P55212;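 active means mean inhibition across replicates at least about 35%, with every replicate also reaching that limit, limit read from the data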;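 further: 0% = median of neutral control wells and 100% = no fluorescence left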
UCH37 inh – inhibitors of human UCH37 deubiquitinase, primary screen, biochemical, Ub-AMC cleavage, fluorescence; Ubiquitin carboxyl-terminal hydrolase isozyme L5 (Homo sapiens), Q9Y5K5; purified proteasome/UCH37; inhibition, % (no concentration beside the values); 330,000 tested, 0.33% active;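 active means mean inhibition over replicate wells above about 20%, limit read from the data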;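 further: 0% = compound-free wells with enzyme and 100% = wells lacking proteasome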
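system = Proteasome-associated human UCH37 deubiquitinase | amount = 0.15 nM proteasome as dispensed | medium = pH 7.4 Tris-HCl (50 mM) with ovalbumin, ATP-MgCl2, DTT | incubation = 30 min preincubation with enzyme, 25 min cleavage at room temperature | detection = AMC fluorescence 355/460 nm | read-out basis = percent inhibition | controls = no-proteasome and no-compound wells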
TDP2 inh – human TDP2 enzyme inhibitors, primary screen, biochemical, epi absorbance, recombinant enzyme. AID 720702, 2013. T5PNP hydrolysis, p-nitrophenol absorbance 415 nm. inhibition, % at 12.8 µM. 370,000 tested, 0.34% active;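 active means inhibition above the mean of all tested compounds plus 3 SD, set per campaign, cut at about 25% in these data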;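 further: 0% = DMSO with enzyme and 100% = buffer with substrate but no TDP2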
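Incubation: 2 h at 37 °C; Test system: recombinant human TDP2; Quantity: enzyme 120 nM; Read-out basis: percent inhibition; Medium: 50 mM Tris-HCl pH 7.5 with Mg2+, KCl, DTT, BSA; Repeats: single replicate; Compound: 12.8 µM single point, 1% DMSO; Signal: epi absorbance; Reagent: 5 mM T5PNP chromogenic substrate; Benchmarks: no-enzyme high, DMSO-plus-enzyme low.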
LEDGF integ inh – blockers of LEDGF/p75-dependent integrase strand transfer – biochemical, TR-FRET, high throughput, primary screen; inhibition, % at 3.7 µM; 370,000 tested, 0.64% active; AID 743269, 2014; TR-FRET IN-LEDGF/p75 DNA integration, Eu/Cy5; HIV-1 integrase (with human LEDGF/p75);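 active means inhibition above the screen-wide mean plus 3 SD, cut at about 13% in these data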;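 further: signal is the Cy5 over europium emission ratio at 671 and 618 nm; 0% = plate median of compound wells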
NSD2 inh – NSD2 histone methyltransferase inhibitors, primary screen, biochemical, AlphaScreen, single concentration, set 2. NSD2 peptide methylation, 120 min. inhibition, % at 12.5 µM. 310,000 tested, 0.54% active. AID 743445, 2014; in the data active means inhibition above about 50%
IN multimer act – HIV-1 IN multimer formation enhancers, counter-screen for LEDGF/p75 integration inhibitor project, biochemical, TR-FRET | shares compounds with LEDGF integ inh | activation, % at 7.7 µM | TR-FRET HIV-1 integrase multimerization | 2,000 tested, 17% active; in the data active means activation above about 8.9%
TRFRET interf – TR-FRET optical interference artefacts, confirmation, artefact control for LEDGF/p75-dependent integration inhibitor project, biochemical, HIV-1 IN multimerization. shares compounds with LEDGF integ inh. TR-FRET optical interference counterscreen. inhibition, % at 7.7 µM. 2,000 tested, under 10 active. AID 1053135, 2014;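 active means inhibition above the mean over all tested compounds plus 3 SD, which no compound reached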;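 further: 0% = integrase with antibodies and DMSO and 100% = antibodies without integrase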
LEDGF integ conf – inhibitors of HIV-1 IN-LEDGF/p75 DNA integration, confirmation, biochemical, TR-FRET; shares compounds with LEDGF integ inh; TR-FRET LEDGF/p75-dependent HIV-1 integration; inhibition, % at 3.7 µM; 2,000 tested, 36% active; AID 1053136, 2014; in the data active means inhibition above about 14%
* hit, by the source's call; i = inactive; . = not tested or not shown.

SMILES | Casp6 inh | UCH37 inh | TDP2 inh | LEDGF integ inh | NSD2 inh | IN multimer act | TRFRET interf | LEDGF integ conf
COc1ccc(C(=O)NCCC(C)C)cc1S(=O)(=O)N1CCOCC1 | . | 3 | 4 | -3 | -1 | . | . | .
O=C(O)c1cc(-c2ccco2)[nH]n1 | . | 8 | -1 | 15* | 25 | 2 | -10 | 4
Cc1ccc(S(=O)(=O)N2[C@@H](c3ccc(C(C)(C)C)cc3)C(C(=O)O)=CC[C@H]2c2ccc(Cl)cc2)cc1 | 26 | 15 | -11 | -2 | . | . | . | .
COC(=O)C1=C(C)N(CCCC(=O)O)C(=O)NC1c1cc2c(cc1[N+](=O)[O-])OCO2 (configuration not stated) | 5 | 3 | 1 | 27* | . | 26* | -94 | 48*
O=c1c(O)c(-c2ccc(O)c(O)c2)oc2cc(O)cc(O)c12 | . | 5 | -5 | 89* | . | 41* | -145 | 88*
Cc1cc(=O)oc(C)c1C(=O)OCC(=O)c1ccc2ccccc2c1 | . | -10 | 8 | 4 | -1 | . | . | .
CCNC(=O)CC(C)=NNC(=O)C1CCCCC1 | . | 2 | . | . | . | . | . | .
Cc1cc(NC(=O)c2ccc(Cl)cc2Cl)n(CCC#N)n1 | 1 | 1 | -2 | -1 | 2 | . | . | .
Cc1cccc(NS(=O)(=O)c2ccc(-c3ccc(=O)[nH]n3)o2)c1 | 5 | 2 | 6 | 0 | 0 | . | . | .
CCSc1ncc(C=NNc2ccccc2)n1C | . | 2 | . | . | . | . | . | .
O=C1CC(c2ccco2)CC(O)=C1C=Nc1cc(Cl)ccc1Cl (configuration not stated) | . | -4 | 2 | 21* | 3 | 0 | 2 | 21*
Clc1ccc(CN2CCSCC2)c(Cl)c1 | 2 | 1 | 10 | -3 | 0 | . | . | .
CN(C)S(=O)(=O)N1CCN(C(=O)N(c2ccccc2)c2ccccc2)CC1 | . | -1 | 0 | 71* | 1 | 0 | 1 | 0
COC(=O)Cc1ccc(NC(=S)Nc2ccc(N3CCOCC3)cc2)cc1 | 6 | 2 | 15 | 14* | 2 | 1 | -6 | -3
CCOC(=O)c1ccc(NC(=O)Cn2nnc3ccccc32)cc1 | . | 6 | -11 | -5 | 4 | . | . | .
COc1ccc(NC(=O)CN2CCC(NC(=O)C3CCCCC3)CC2)c([N+](=O)[O-])c1 | 0 | -3 | 12 | 18* | -2 | -2 | 8 | 2
N#C/C(=C/c1ccc(N2CCOCC2)o1)C(=O)Nc1ccccc1 | -18 | 19 | 1 | 2 | -4 | . | . | .
CCOC(=O)c1cccc(-n2cccc2/C=C2\NC(=O)N(CC(=O)O)C2=O)c1 | 3 | 5 | -4 | 4 | . | . | . | .
CCN(CC)C(=O)C1=C(C)N(Cc2ccc(C(C)(C)C)cc2)C(=O)C(CC(=O)NC(c2ccccc2)c2ccccc2)C1 (configuration not stated) | 0 | . | -11 | 70* | . | 1 | -5 | -10
CC1(C(=O)NCCC(F)(F)F)Cc2c(-c3cccc(C(N)=O)c3)ccnc2O1 (configuration not stated) | 7 | . | 3 | 14* | 0 | -2 | 9 | -2
CCOC(=O)/C(C#N)=C/c1cccn1-c1ccc(Cl)cc1 | -2 | -57 | -20 | 1 | 1 | . | . | .
Cc1ccc(C2/C(=C(/O)c3ccc(Br)cc3)C(=O)C(=O)N2Cc2ccco2)o1 (configuration not stated) | . | 1 | 5 | 15* | 22 | 0 | -2 | 16*
COC(=O)CNC(=O)C1CCN(S(=O)(=O)c2cccc3nsnc23)CC1 | 3 | 5 | 15 | 2 | -5 | . | . | .
C=CCN(CC=C)C(=S)NC(=O)c1ccc(OC)cc1 | 4 | 2 | 3 | -1 | 0 | . | . | .
O=C1NC(=S)NC1=Cc1ccco1 | 44* | 11 | 0 | 56* | . | 7 | -34 | 41*
O=C1Cc2cccc(=O)c(O)c2C(=O)O1 | 38* | . | 8 | 20* | 23 | 6 | -31 | 26*
CC(C)(CS(=O)(=O)[O-])NC(=O)CC[N+](C)(C)CCO | . | -1 | -2 | 39* | . | 122* | i | 38*

High-throughput results (PubChem BioAssay)
